Like-named read-outs stand apart in the source and are kept apart here. Each block holds one compound with its values, some of them ahead of it.
How the values were obtained:
S1PR2 [1] = target: T1, S1PR2 (Homo sapiens, UniProt O95136); assay: 33P-S1P radioligand competition binding assay; details: read-out: IC50, displacement of radiolabeled S1P, S1PR2-CRE bla cells, 4°C
S1PR2 [2] = target: T1, S1PR2; assay: JTE-013 inhibition of agonists in the S1PR2 CRE-bla assay; type: cell-based; details: linear regression of Schild plot, against S1P
CRE = details: ref PubChem AID 662; cited from earlier work
[3] = tested on: CRE-bla parental cell line; assay: parental CRE-bla CHO cell line counterscreen assay; type: cell-based
Method in brief: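 Counterscreen in the parental CRE-β-lactamase reporter CHO line without S1PR2, run alongside the S1PR2 assay. Hits were retested in triplicate at 5 micromolar and then tested in dose response.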

[4] = target: triple mutant S1PR2 (R108A, E109A and K269A) (Homo sapiens, UniProt O95136, E109A/K269A/R108A); assay: GloSensor cAMP assay, triple mutant S1PR2-eGFP Jump-In CHO cells; type: cell-based
wild type S1PR2 = wild type S1PR2 (Homo sapiens, UniProt O95136); assay: GloSensor cAMP assay, wild type S1PR2-eGFP Jump-In CHO cells; type: cell-based
S1PR1 = S1PR1 (Homo sapiens, UniProt P21453); assay: S1PR1 agonist assay; type: cell-based
S1PR4 = target: T2, S1PR4 (Homo sapiens, UniProt O95977); assay: S1PR4 agonist assay; type: cell-based
T2 sequence (O95977 1-384): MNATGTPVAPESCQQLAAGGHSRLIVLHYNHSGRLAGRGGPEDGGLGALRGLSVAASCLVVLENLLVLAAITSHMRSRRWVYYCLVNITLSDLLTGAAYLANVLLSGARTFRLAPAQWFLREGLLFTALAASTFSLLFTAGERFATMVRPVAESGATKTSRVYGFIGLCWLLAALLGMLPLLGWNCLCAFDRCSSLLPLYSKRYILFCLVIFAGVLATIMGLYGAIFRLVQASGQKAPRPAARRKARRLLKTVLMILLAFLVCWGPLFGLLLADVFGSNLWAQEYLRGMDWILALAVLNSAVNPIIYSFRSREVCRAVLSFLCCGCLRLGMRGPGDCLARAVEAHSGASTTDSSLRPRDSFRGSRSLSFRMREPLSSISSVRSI

S1PR2 [5] = target: T1, S1PR2; assay: S1PR2 CRE-bla CHO reporter agonist assay; type: cell-based; details: for EC50: read-out: EC50 S1PR2; for Emax: read-out: Max Activity (% of 1 μM S1P)
Method in brief: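 Stable CHO line carrying a CRE-driven β-lactamase reporter and expressing human S1PR2, run in 384-well format. […] For antagonist challenge, agonist dose responses were run with a reference S1PR2 antagonist at 10, 30 or 90 nM.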

S1PR5 = S1PR5 (Homo sapiens, UniProt Q9H228); assay: S1PR5 agonist assay; type: cell-based
S1PR3 = S1PR3 (Homo sapiens, UniProt Q99500); assay: S1PR3 agonist assay; type: cell-based
S1PR3, sequence (Q99500 whole entry, species assumed): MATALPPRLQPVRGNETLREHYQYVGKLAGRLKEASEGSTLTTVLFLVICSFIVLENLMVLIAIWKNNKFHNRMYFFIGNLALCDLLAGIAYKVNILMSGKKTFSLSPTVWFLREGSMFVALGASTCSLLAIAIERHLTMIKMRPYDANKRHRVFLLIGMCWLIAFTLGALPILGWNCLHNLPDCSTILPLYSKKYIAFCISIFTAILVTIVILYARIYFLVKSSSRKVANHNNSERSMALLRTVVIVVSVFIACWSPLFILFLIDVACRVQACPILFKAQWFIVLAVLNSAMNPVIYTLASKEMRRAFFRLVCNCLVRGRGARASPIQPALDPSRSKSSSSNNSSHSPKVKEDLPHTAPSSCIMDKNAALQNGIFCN

T1 sequence (O95136 whole entry): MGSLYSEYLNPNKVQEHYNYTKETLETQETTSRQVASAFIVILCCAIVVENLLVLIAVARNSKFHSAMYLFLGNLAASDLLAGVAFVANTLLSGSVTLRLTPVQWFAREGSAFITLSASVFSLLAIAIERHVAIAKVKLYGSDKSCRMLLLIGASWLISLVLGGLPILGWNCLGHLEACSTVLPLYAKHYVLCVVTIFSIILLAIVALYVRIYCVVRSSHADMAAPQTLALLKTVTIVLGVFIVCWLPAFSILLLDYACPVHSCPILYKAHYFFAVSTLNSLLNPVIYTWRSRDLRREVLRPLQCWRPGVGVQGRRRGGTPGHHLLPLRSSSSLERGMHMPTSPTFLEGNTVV
S1PR5, sequence (Q9H228 whole entry, species assumed): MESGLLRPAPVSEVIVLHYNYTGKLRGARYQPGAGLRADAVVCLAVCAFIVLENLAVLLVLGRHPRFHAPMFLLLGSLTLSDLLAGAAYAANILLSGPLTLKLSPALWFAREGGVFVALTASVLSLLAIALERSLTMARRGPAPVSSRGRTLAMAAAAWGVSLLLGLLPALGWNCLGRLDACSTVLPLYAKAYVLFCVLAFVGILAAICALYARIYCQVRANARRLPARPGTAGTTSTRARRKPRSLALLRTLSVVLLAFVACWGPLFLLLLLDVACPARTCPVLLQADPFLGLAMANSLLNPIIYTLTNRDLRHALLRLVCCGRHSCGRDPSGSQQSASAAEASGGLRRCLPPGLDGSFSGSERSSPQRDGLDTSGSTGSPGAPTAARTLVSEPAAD
wild type S1PR2, sequence (O95136 whole entry): as the sequence (O95136 whole entry) above
S1PR1, sequence (P21453 whole entry, species assumed): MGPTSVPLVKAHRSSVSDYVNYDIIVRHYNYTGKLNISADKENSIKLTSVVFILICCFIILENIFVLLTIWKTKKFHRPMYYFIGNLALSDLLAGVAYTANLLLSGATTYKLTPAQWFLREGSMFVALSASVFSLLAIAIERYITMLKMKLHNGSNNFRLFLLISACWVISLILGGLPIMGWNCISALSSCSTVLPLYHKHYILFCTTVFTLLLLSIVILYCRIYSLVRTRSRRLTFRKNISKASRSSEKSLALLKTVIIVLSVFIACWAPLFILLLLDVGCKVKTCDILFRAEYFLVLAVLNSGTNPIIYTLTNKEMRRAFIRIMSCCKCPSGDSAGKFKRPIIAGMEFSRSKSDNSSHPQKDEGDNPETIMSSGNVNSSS
triple mutant S1PR2 (R108A, E109A and K269A), sequence (O95136 whole entry R108A/E109A/K269A): as the sequence (O95136 whole entry) above, with R108A, E109A, K269A counted along it

agonist efficacy (in words) (wild type S1PR2): full agonists
SMILES: CCCCCCCCCCCCC/C=C/[C@@H](O)[C@@H](N)COP(=O)(O)O [S1P, Sphingosine 1-phosphate, reference compound]
cAMP response (in words) [4]: did not elicit a rise in luciferase activity

activity in S1PR1 agonist assay (S1PR1): inactive | activity in S1PR4 agonist assay (S1PR4): inactive | EC50 (S1PR2 [5]; Table 2, purchased analogues of XAX-164): 550 nM | Emax (S1PR2 [5]; Table 2): 130% | activity in S1PR5 agonist assay (S1PR5): inactive | activity in S1PR3 agonist assay (S1PR3): inactive
SMILES: Cc1ccc(Sc2ccc(C3SCCS3)cc2[N+](=O)[O-])cc1 [compound 3]

activity in S1PR1 agonist assay (S1PR1): inactive | activity in S1PR4 agonist assay (S1PR4): inactive | EC50 (wild type S1PR2; read-out: EC50, cAMP response): 1600 nM | increase in potency (S1PR2 [5]; cyanide group in place of the trifluoromethyl of 10): 1.6 fold | EC50 (S1PR2 [5]; Table 3, synthesized compounds): 480 nM | Emax (S1PR2 [5]; Table 3): 100% | activity in S1PR5 agonist assay (S1PR5): inactive | activity in S1PR3 agonist assay (S1PR3): inactive
SMILES: Cc1cc(C(=O)Cn2cc(C#N)ccc2=O)c(C)n1Cc1ccccc1 [compound 14]
activity in the CRE-bla counterscreen (in words) [3]: inactivity

The next lines start with the compound.

SMILES: Cc1nn(C)c2nc(NNC(=O)Nc3cc(Cl)nc(Cl)c3)cc(C(C)C)c12 [JTE-013]
IC50 (S1PR2 [1]): 53 nM | Ki (S1PR2 [2]): 20 nM

SMILES: CCOC(=O)c1c(C)n(C)c2ccc(OCC(O)Cn3nc(C)cc3C)cc12 (stereo not drawn) [MLS000049871]
activity in PubChem AID 662 (CRE): active | activity in the CRE-bla counterscreen (in words) [3]: inactive
